Assay [1] deals with Beta-lactamase (Staphylococcus aureus) (UniProt P00807). In words: Minimum protective concentration used to protect the compound against Staphylococcus aureus A9606 beta-lactamase catalyzed hydrolysis.
In assay [2] the target is Metallo-beta-lactamase type 2 (Bacteroides fragilis) (UniProt P25910). Kind of assay: Minimum protective concentration used to protect the compound against Bacteroides fragilis A-22,695 beta-lactamase catalyzed hydrolysis.
Assay [3] relates to TEM beta-lactamase (Klebsiella pneumoniae). Kind of assay: Minimum protective concentration used to protect the compound against Klebsiella pneumoniae A20634 beta-lactamase catalyzed hydrolysis.
Assay [4] concerns the target Carbapenem-hydrolyzing beta-lactamase KPC (Klebsiella pneumoniae) (UniProt Q9F663).
Assay [5] relates to Staphylococcus aureus. Kind of assay: Compound alone was evaluated for minimum inhibitory concentration against Staphylococcus aureus A9606. Format: functional. In a few lines:
(§1)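 Agar dilution MIC: organisms deposited onto medicated agar plates with a Steers replication device.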

Assay [6] deals with Staphylococcus aureus. In words: Compound was evaluated for minimum inhibitory concentration in the presence of amoxicillin against Staphylococcus aureus A9606. Format: functional. The procedure, abridged: (§2)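 Agar dilution MIC of a 1:1 (w/w) mixture of test compound with amoxicillin. Organisms were applied to medicated agar plates with a Steers replicator.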
In assay [7] the test system is Escherichia coli. Kind of assay: Compound was evaluated for minimum inhibitory concentration in the presence of amoxicillin against Escherichia coli A20107. Format: functional. In a few lines: as §2
In assay [8] the test system is Escherichia coli. In words: Compound alone was evaluated for minimum inhibitory concentration against Escherichia coli A20111. Format: functional. In a few lines:
as §1

Assay [9] deals with Escherichia coli. Kind of assay: Compound was evaluated for minimum inhibitory concentration in the presence of amoxicillin against Escherichia coli A20111. Format: functional. The procedure, abridged: as §2
The test system of assay [10] is Staphylococcus aureus. Kind of assay: Compound alone was evaluated for minimum inhibitory concentration against Staphylococcus aureus A15033. Format: functional. The procedure, abridged:
as §1

Assay [11] relates to Staphylococcus aureus. In words: Compound was evaluated for minimum inhibitory concentration in the presence of amoxicillin against Staphylococcus aureus A15033. Format: functional. In a few lines:
as §2

The test system of assay [12] is Escherichia coli. In words: Compound alone was evaluated for minimum inhibitory concentration against Escherichia coli A20107. Format: functional. In a few lines:
as §1

The results in this text go back to ChEMBL document CHEMBL1122984, “Synthesis and beta-lactamase inhibitory properties of 2 beta-[(acyloxy)methyl]-2-methylpenam-3 alpha-carboxylic acid 1,1-dioxides” (1985).

Converted amounts (≈) assume the structure as drawn.

Sequence of Metallo-beta-lactamase type 2 (Bacteroides fragilis) (P25910 whole entry): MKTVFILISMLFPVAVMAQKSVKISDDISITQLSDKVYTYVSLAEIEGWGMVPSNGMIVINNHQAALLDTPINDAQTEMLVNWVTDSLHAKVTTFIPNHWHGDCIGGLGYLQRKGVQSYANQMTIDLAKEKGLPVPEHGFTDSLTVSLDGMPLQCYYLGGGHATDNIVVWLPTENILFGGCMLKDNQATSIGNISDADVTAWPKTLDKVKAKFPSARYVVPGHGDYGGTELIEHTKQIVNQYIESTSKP
Sequence of Beta-lactamase (Staphylococcus aureus) (P00807 whole entry): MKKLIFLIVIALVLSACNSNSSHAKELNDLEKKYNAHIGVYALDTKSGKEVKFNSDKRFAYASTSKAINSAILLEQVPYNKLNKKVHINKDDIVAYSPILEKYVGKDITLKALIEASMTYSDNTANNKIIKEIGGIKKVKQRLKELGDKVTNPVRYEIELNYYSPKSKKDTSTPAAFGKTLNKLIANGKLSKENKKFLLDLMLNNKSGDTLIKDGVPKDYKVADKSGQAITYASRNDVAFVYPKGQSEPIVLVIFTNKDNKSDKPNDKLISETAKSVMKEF
Sequence of Carbapenem-hydrolyzing beta-lactamase KPC (Klebsiella pneumoniae) (Q9F663 whole entry): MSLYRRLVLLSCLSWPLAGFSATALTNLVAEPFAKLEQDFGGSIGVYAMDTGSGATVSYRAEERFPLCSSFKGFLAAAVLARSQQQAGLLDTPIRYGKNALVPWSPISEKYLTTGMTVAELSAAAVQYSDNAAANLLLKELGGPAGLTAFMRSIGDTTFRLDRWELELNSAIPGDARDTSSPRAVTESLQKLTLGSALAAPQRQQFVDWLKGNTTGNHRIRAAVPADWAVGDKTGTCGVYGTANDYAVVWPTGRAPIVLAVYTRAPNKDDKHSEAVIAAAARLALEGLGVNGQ

For the molecule `C[C@]1(CO)[C@H](C(=O)O)N2C(=O)CC2S1(=O)=O` (stereo partly drawn), the MPC in assay [1] was more than 100 µg/mL; in [2], 100 µg/mL; in assay [3], 6.2 µg/mL.

In the case of `C[C@]1(CCl)[C@H](C(=O)O)N2C(=O)CC2S1(=O)=O` (stereo partly drawn), the MPC in [1] amounted to 3.1 µg/mL; in [2] it was 12.5 µg/mL; in assay [3], 3.1 µg/mL.

Turning to `CC1(C)[C@H](C(=O)O)N2C(=O)C[C@H]2S1(=O)=O`, the MPC in assay [4] is 1.6 µg/mL.

Turning to `O=C(O)[C@H]1/C(=C/CO)O[C@@H]2CC(=O)N21` [CLAVULANIC ACID], the MIC (usually the lowest concentration found to suppress growth) is 32 µg/mL (≈ 161 µM) in assay [5]; 2 µg/mL in assay [6]; 16 µg/mL in assay [7]; 63 µg/mL (≈ 316 µM) in assay [8]; 4 µg/mL in [9]; 63 µg/mL (≈ 316 µM) in [10]. The values for the MIC in assay [11] and in [12] were 4 µg/mL and 63 µg/mL (≈ 316 µM), respectively. Moreover, the MPC in assay [2] came out at 63 µg/mL.

Regarding `CC1(C)S[C@@H]2[C@H](NC(=O)[C@H](N)c3ccc(O)cc3)C(=O)N2[C@H]1C(=O)O` [AMOXICILLIN], the MIC was 32 µg/mL (≈ 87.6 µM) in assay [5], more than 125 µg/mL in assay [8], 32 µg/mL (≈ 87.6 µM) in assay [10] and more than 125 µg/mL in assay [12].

Consider `C[C@]1(CBr)[C@H](C(=O)O)N2C(=O)CC2S1(=O)=O` (stereo partly drawn), for which the values for the MPC in assay [1], in assay [2] and in [3] were 3.1 µg/mL, 12.5 µg/mL and 1.6 µg/mL, respectively.
